Structures are written as SMILES. ≈ marks a conversion by molar mass, not a printed value.

A short description of assay [1]: Cytotoxicity against human CCL229 cells after 3 days by MTT assay. It counts as functional, cell-based. The conditions noted are these: CCL229, 72 h. Summed up:
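CCL-229 colon cancer cells grown in F12K medium (2 mM L-glutamine, 1500 mg/L sodium bicarbonate), seeded at 10,000 cells/well. Compounds added at final 5–500 µg/mL. Incubation 3 days at 37°C, humidified 5% CO2. Viability read by MTT. IC50 is the concentration giving 50% viability, taken from dose-response curves. Triplicate, mean ± SEM.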
In general terms: Tetrazolium assays rely on reduction of a dye to a coloured formazan, in cell work by metabolically active cells.

Assay [2] has as its system COLO 205. Put plainly: Induction of apoptosis in human COLO205 cells at 46 ug/ml after 24 hrs by propidium iodide and annexin V staining method (reference value: 14.3%). Format: functional.
For assay [3], the target named is T1, DNA topoisomerase 1 (Homo sapiens) (UniProt P11387).
T1 sequence (whole entry): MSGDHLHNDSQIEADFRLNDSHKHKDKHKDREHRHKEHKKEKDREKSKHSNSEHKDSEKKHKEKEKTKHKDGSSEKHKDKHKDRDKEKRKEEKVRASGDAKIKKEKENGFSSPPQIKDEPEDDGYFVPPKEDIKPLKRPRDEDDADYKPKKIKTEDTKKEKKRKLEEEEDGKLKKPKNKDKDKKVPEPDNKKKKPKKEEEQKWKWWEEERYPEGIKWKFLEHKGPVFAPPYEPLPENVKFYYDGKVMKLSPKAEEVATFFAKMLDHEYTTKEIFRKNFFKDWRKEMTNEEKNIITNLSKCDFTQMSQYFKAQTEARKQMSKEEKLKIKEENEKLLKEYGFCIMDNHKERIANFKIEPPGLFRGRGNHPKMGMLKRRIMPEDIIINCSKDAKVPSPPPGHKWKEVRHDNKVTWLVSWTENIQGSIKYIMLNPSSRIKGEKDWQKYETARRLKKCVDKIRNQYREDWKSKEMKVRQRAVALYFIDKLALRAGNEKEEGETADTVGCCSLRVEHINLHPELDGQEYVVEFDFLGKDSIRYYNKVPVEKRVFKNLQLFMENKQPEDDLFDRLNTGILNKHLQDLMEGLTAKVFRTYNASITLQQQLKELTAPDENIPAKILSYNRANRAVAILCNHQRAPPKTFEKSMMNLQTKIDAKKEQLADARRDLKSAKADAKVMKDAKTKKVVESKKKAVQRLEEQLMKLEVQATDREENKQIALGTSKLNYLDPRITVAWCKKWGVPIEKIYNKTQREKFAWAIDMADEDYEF
In words: Inhibition of human DNA topoisomerase 1 using pHOT1 supercoiled DNA substrate incubated for 30 mins by ethidium bromide staining based gel electrophoresis method. Summed up: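 Human DNA topoisomerase I kit with pHOT1 supercoiled DNA substrate. Compounds dissolved in 50% DMSO and tested at 10–1,500 μg/mL. Reactions run 30 min at 37°C, stopped with 10% SDS, then proteinase K 0.05 mg/mL for 15 min at 37°C. Products resolved on 1% agarose gel at 72V, stained with ethidium bromide 1 h, destained 30 min. Triplicate.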

Assay [4] concerns the target Nuclear factor NF-kappa-B complex (Homo sapiens) (UniProt Q00653+P19838+Q04206). In words: Inhibition of TNFalpha-induced nuclear factor-kappa-B (unknown origin) expressed in HEK293 cells pre-incubated for 16 hrs followed by TNFalpha stimulation for 6 hrs by luciferase reporter gene assay. Format: cell-based. Summed up: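 NFκB reporter HEK293 cells seeded at 30,000/well in assay medium without hygromycin B and allowed to reattach overnight at 37°C, 5% CO2. Compound dilutions added for 16 h (DMSO in untreated and cell-free controls). Mouse TNFα 5 ng/mL then added for 6 h. Cells lysed with one-step luciferase reagent about 15 min at room temperature, luminescence read. Non-linear regression; triplicate, mean ± SEM.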
In general terms: A reporter such as luciferase makes a cellular process visible.

Assay [5] has as its system COLO 205. In words: Induction of apoptosis in human COLO205 cells assessed as caspase-3 activation at 46 ug/ml by FLICA staining based method. Format: functional. Summed up:
(§1)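 COLO-205 cells exposed under the annexin assay conditions (24 h; camptothecin and DMSO controls). Cells harvested and stained with fluorescent labelled inhibitors of caspases (FLICA) for active caspase 3/7, scored as % positive cells. Triplicate.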

In assay [6] the test system is COLO 205. Put plainly: Induction of mitochondrial membrane permeabilization in human COLO205 cells at 46 ug/ml by JC1 dye based staining method (reference value: 14%). Format: functional. Summed up:
(§2)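 COLO-205 cells, 1×10^6 per sample, exposed under the same conditions and controls as the annexin assay (camptothecin, DMSO). Then labelled with JC-1 at 200 μg/ml and scored for % cells with permeabilized mitochondrial membranes. Triplicate.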

Another assay relates to PBMC. In words: Cytotoxicity against human PBMC after 3 days by MTT assay. Format: cell-based. The conditions noted are these: 72 h. Summed up:
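PBMCs from healthy volunteers cultured in IL-2-supplemented medium, seeded at 4×10^5–5×10^4 cells/well. Compounds added at final 2–100 µg/mL. Incubation 3 days at 37°C, humidified 5% CO2, then MTT read-out. IC50 is the concentration giving 50% viability, from dose-response curves. Triplicate, mean ± SEM.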

Assay [7] concerns COLO 205. In words: Induction of apoptosis in human COLO205 cells at 3.5 ug/ml after 24 hrs by propidium iodide and annexin V staining method (reference value: 14.3%). Format: functional.
In assay [8] the test system is COLO 205. Put plainly: Induction of mitochondrial membrane permeabilization in human COLO205 cells at 3.5 ug/ml by JC1 dye based staining method (reference value: 14%). It counts as functional.
Assay [9] concerns COLO 205. In words: Induction of apoptosis in human COLO205 cells assessed as caspase-3 activation at 3.5 ug/ml by FLICA staining based method. It counts as functional. Summed up:
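COLO-205 cells treated as in the annexin assay (24 h exposure); cells harvested and stained with fluorescent labelled caspase inhibitors (FLICA) for active caspase 3/7; read as percent of cells with active caspase; triplicate runs.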

The test system of assay [10] is COLO 205. In words: Induction of mitochondrial membrane permeabilization in human COLO205 cells at 7.4 ug/ml by JC1 dye based staining method (reference value: 14%). It counts as functional. Summed up: as §2
For assay [11], the system named is COLO 205. In words: Induction of apoptosis in human COLO205 cells at 7.4 ug/ml after 24 hrs by propidium iodide and annexin V staining method (reference value: 14.3%). Format: functional.
Assay [12] relates to COLO 205. In words: Induction of apoptosis in human COLO205 cells assessed as caspase-3 activation at 7.4 ug/ml by FLICA staining based method. Format: functional. Summed up: as §1

Nuclear factor NF-kappa-B complex (Homo sapiens), sequence (P19838 whole entry, looked up): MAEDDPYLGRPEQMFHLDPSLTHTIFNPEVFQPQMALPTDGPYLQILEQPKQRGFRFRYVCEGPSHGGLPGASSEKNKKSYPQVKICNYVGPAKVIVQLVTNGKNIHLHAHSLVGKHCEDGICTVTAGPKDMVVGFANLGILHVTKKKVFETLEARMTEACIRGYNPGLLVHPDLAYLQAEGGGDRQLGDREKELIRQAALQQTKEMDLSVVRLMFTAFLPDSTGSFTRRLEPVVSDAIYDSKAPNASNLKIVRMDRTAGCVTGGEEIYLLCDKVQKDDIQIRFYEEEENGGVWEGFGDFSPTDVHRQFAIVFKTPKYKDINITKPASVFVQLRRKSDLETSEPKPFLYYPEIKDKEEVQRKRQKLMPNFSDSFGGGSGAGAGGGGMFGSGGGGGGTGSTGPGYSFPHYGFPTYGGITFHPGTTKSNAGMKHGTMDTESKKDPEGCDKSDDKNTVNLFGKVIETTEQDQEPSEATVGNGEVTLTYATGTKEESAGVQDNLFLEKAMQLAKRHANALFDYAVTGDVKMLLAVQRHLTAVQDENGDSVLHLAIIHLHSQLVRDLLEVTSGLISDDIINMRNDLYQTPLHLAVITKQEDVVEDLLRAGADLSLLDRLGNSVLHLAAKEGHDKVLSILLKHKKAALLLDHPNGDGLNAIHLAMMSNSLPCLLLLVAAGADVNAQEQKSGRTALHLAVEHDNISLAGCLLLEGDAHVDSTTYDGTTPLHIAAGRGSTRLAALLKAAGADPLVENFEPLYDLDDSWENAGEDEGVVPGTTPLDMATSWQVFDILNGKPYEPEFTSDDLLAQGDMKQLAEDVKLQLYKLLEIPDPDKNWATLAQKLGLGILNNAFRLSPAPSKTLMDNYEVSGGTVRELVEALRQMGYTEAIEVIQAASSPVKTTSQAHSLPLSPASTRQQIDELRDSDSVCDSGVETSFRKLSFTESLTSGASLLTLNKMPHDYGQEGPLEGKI
Nuclear factor NF-kappa-B complex (Homo sapiens), sequence (Q00653 whole entry, looked up): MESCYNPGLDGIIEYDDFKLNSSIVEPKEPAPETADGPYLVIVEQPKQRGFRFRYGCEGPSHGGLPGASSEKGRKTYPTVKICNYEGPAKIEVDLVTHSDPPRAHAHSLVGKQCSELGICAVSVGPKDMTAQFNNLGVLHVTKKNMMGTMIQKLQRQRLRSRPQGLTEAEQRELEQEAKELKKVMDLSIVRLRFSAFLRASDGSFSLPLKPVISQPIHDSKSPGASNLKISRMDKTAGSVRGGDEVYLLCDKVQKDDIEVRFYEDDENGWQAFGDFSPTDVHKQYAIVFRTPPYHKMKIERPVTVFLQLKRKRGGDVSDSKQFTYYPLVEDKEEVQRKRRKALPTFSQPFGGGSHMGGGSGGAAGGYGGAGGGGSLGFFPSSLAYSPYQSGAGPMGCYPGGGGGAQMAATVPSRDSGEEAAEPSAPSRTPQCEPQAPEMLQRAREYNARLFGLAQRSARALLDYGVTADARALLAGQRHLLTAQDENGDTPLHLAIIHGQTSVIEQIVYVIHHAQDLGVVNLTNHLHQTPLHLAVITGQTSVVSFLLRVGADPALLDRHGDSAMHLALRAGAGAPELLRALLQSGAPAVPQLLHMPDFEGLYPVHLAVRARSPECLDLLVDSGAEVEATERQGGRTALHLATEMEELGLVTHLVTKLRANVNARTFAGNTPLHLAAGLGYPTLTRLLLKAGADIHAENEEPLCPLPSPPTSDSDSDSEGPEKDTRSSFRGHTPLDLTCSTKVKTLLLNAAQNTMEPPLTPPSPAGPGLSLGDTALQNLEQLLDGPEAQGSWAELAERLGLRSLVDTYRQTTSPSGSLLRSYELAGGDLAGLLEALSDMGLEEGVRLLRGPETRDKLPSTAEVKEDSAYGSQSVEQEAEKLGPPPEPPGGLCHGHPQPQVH
Nuclear factor NF-kappa-B complex (Homo sapiens), sequence (Q04206 whole entry, looked up): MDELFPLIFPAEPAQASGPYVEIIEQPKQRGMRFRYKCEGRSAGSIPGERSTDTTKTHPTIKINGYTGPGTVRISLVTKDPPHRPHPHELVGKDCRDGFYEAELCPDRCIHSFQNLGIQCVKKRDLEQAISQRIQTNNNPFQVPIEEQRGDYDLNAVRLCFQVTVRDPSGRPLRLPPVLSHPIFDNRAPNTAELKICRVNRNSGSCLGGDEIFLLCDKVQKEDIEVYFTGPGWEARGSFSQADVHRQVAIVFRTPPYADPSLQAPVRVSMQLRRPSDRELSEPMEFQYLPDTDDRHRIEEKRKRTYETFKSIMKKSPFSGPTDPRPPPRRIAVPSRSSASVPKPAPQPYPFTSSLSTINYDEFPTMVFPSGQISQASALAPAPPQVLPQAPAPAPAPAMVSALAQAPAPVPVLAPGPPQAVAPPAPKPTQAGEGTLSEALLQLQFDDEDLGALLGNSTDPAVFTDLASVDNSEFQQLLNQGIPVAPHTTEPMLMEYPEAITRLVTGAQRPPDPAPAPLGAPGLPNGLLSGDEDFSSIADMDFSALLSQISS

A word on the IC50: it is the concentration that inhibits the measured activity by half. The low end stands for greater potency, the high end for weaker potency. In [1], `CCCCCCCCCCCCCCCC(=O)Oc1cc(/C=C2\CCC/C(=C\c3ccc(OC)c(OC(=O)CCCCCCCCCCCCCCC)c3)C2=O)ccc1OC` gave an IC50 of 130 µg/mL (≈ 154 µM).
In the case of `CCCCCCCCCC(=O)Oc1cccc(/C=C/C(=O)/C=C/c2cccc(OC(=O)CCCCCCCCC)c2)c1`, the values for the Activity in the assay on COLO 205 [2], with COLO 205 [5] and with COLO 205 [6] were 27.5%, 19.5% and 68%, respectively. The results for the IC50 (in assay [1]; in the assay on PBMC) were 22.5 µg/mL (≈ 39.1 µM) and 35.9 µg/mL (≈ 62.5 µM), respectively. Moreover, the MIC in [3] was determined as 50 µg/mL (≈ 87 µM). In addition, the inhibition result in assay [4] is “Dose-dependent effect”.
Consider `CC[C@@]1(O)C(=O)OCc2c1cc1n(c2=O)Cc2cc3ccccc3nc2-1` [CAMPTOTHECIN], for which the Activity in the assay on COLO 205 [7] worked out at 29%; in the assay with COLO 205 [8], 48.5%; with COLO 205 [9], 30%.
Take `CCCCCCCCCC(=O)Oc1ccc(/C=C/C(=O)/C=C/c2ccc(OC(=O)CCCCCCCCC)cc2)cc1`: half-maximal inhibition in assay [1] (IC50) was put at 180 µg/mL (≈ 313 µM).
For `CCCCCCCCCCCCCCCC(=O)Oc1cc(/C=C/C(=O)/C=C/c2ccc(OC)c(OC(=O)CCCCCCCCCCCCCCC)c2)ccc1OC`, the IC50 in assay [1] was determined as 70.5 µg/mL (≈ 87.8 µM).
With `CCCCCCCCCCCCCCCC(=O)Oc1ccc(/C=C/C(=O)/C=C/c2ccc(OC(=O)CCCCCCCCCCCCCCC)c(OC)c2)cc1OC`, the values for the IC50 (in [1]; in the assay with PBMC) were 56.1 µg/mL (≈ 69.8 µM) and 40.6 µg/mL (≈ 50.5 µM), respectively. Besides, the MIC in assay [3] was determined as 100 µg/mL (≈ 125 µM).
In assay [1], `CCCCCCCCCC(=O)Oc1ccc(/C=C/C(=O)/C=C/c2ccc(OC(=O)CCCCCCCCC)c(OC)c2)cc1OC` displayed an IC50 of 143 µg/mL (≈ 225 µM).
Consider `CCCCCCCCCCCCCCCC(=O)Oc1ccc(/C=C2\CCC/C(=C\c3ccc(OC(=O)CCCCCCCCCCCCCCC)c(OC)c3)C2=O)cc1OC`, for which the IC50 in assay [1] stood at 139 µg/mL (≈ 165 µM).
Same read-out and setting: as for `CCCCCCCCCCCCCCCC(=O)Oc1cccc(/C=C/C(=O)/C=C/c2cccc(OC(=O)CCCCCCCCCCCCCCC)c2)c1`, the figure is 113 µg/mL (≈ 152 µM); as for `CCCCCCCCCC(=O)Oc1cc(/C=C/C(=O)/C=C/c2ccc(OC)c(OC(=O)CCCCCCCCC)c2)ccc1OC`, 66 µg/mL (≈ 104 µM).
For `COc1cc(/C=C/C(=O)CC(=O)/C=C/c2ccc(O)c(OC)c2)ccc1O` [CURCUMIN], the IC50 amounted to 26.8 µg/mL (≈ 72.7 µM) in assay [1] and 12.3 µg/mL (≈ 33.4 µM) in the assay with PBMC. Further, the Activity in the assay with COLO 205 [10] worked out at 23%; in the assay with COLO 205 [11] it was 27.5%; with COLO 205 [12], 23.3%. The inhibition result in assay [4] is “Dose-dependent effect”.
For `CCCCCCCCCCCCCCCC(=O)Oc1cccc(/C=C2\CCC/C(=C\c3cccc(OC(=O)CCCCCCCCCCCCCCC)c3)C2=O)c1`, the IC50 in assay [1] stood at 29.3 µg/mL (≈ 37.4 µM); in the assay with PBMC it was 36.3 µg/mL (≈ 46.3 µM). Also, the MIC in assay [3] is 250 µg/mL (≈ 319 µM).

Values taken from ChEMBL document CHEMBL3400062, “Synthesis of novel C5-curcuminoid-fatty acid conjugates and mechanistic investigation of their anticancer activity” (Bioorg Med Chem Lett, 2015).
